Experimental data reported in ChEMBL document CHEMBL1123735 (J Med Chem, 1987).

Experiments:
Cavia porcellus = organism: Cavia porcellus; assay: Antimuscarinic activity was assayed for its ability to block the acetyl-choline induced contraction of the guinea pig ileum; assay type: functional
Rattus norvegicus [1] = organism: Rattus norvegicus; assay: Inhibition of carbachol-induced release of alpha-amylase from pancreatic acini from rat was determined; assay type: functional; settings: read-out: I50
Outline: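 Dispersed acini from male Sprague–Dawley rat pancreas (collagenase 0.8 mg/mL, three incubations), in DMEM with 0.2% albumin, 0.01% trypsin inhibitor, 0.09% theophylline under O2; viability >99%. Incubated with graded antagonist plus 10⁻⁵ M carbachol; secreted α-amylase by Phadebas assay; I50 by curve fitting.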

[2] = target: Muscarinic acetylcholine receptor; assay: Inhibit the binding of [N-mnethyl-3H]-scopolamine [3H]-NMS) to Muscarinic acetylcholine receptor of human IRM-30 neuroblastoma cells
Rattus norvegicus [3] = organism: Rattus norvegicus; assay: Compound was tested for decrease in rate of lever pressing by rat; assay type: functional
Outline: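 Male Sprague–Dawley rats (350 g) lever-pressing for food on a 10-response schedule; sessions 30 min or 50 food presentations. Drug given intraperitoneally 30 min before session; saline controls. Mean ± SEM of single or duplicate determinations in four to six rats; I50 in mol/kg for rate decrease.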

Row | Structure (SMILES) | Kb (Cavia porcellus) | Kb (Cavia porcellus; read-out: pA2 (converted)) | IC50 (Rattus norvegicus [1]) | Ki [2] | I50 (Rattus norvegicus [3])
1 | CCN(CC)CCOC(=O)C(c1ccccc1)c1ccccc1 [ADIPHENINE] | 92 nM | 79.4 nM | 350 nM |  | 
2 | CCN(CC)CCOC(=O)C(C)(c1ccccc1)c1ccccc1 [APROFENE] | 3.1 nM | 3.16 nM | 11 nM | 23 nM | 
3 | CN1[C@@H]2CC[C@H]1C[C@@H](OC(=O)C(CO)c1ccccc1)C2 (stereo partly drawn) [ATROPINE] | 2 nM | 2 nM | 51 nM |  | 2.3e-05 M/kg
4 | CN1CC2CC(OC(=O)C(C)(c3ccccc3)c3ccccc3)CC1C2 (stereo not drawn) [AZAPROPHEN] |  |  | 0.068 nM | 0.27 nM | 1.9e-05 M/kg
5 | CCN(CC)CCOC(=O)C(O)(c1ccccc1)c1ccccc1 [BENACTYZINE] |  |  | 30 nM |  | 
6 | CN1CCN(CC(=O)N2c3ccccc3C(=O)Nc3cccnc32)CC1 [PIRENZEPINE] | 50000 nM | 50100 nM | 2800 nM |  | 
